# Bioassay records as filed in PubChem BioAssay.
# TIM10 inh = growth inhibitors of TIM10 yeast strain; S. cerevisiae TIM10 strain growth, BacTiter-Glo luminescence, 24 h; inhibition, % at 10 µM; 330,000 compounds, 1.4% hits; AID 463195;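 active = inhibition of 40% or more at the single tested concentration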;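 also: wild-type TIM10 isogenic control strain grown at permissive 25 °C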
# UPR CHOP act = apoptotic UPR (CHOP) activation. 330,000 compounds, 0.34% hits. CHO-CHOP luciferase reporter, luminescence; percent of tunicamycin response over DMSO baseline. activation, % at 10 µM. AID 449763;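 active = at 10 µM dose, activation of 40% or more, normalized to positive control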;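 also: 100% = tunicamycin at 10 µg/mL and 0% = DMSO alone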
#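 assay system = CHO CHOP reporter cells | amount = 500 CHO-CHOP cells per well | buffer or medium = F12 with 10% FBS | incubation = 16-18 h cell attachment, then 6 h compound exposure, 37 °C | detection = luminescence read with Steady-Glo | read-out = percent activation relative to tunicamycin control | controls = tunicamycin high control, DMSO low control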
# UPR XBP1 act = activators of adaptive arm of unfolded protein response (XBP1); CHO-XBP1 luciferase reporter, IRE1-XBP1 UPR activation, luminescence; percent of tunicamycin response, DMSO as zero; activation, % at 20 µM; 330,000 compounds, 0.33% hits; AID 463104;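 active = versus positive control, 20 µM dose yields 30% or more activation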;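 also: 100% = tunicamycin at 10 µg/mL and 0% = DMSO only wells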
#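 Material: CHO cell line with stable XBP1 luciferase reporter; buffer or medium: F12 medium containing 10% fetal bovine serum; compound: single point, 20 µM final compound, 1% DMSO; incubation: 6 h treatment, 37 °C; measured by: glow luminescence from Steady-Glo reagent; evaluation: activation, % of tunicamycin; control set: tunicamycin high, DMSO low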
# tim23-1 inh = inhibits growth of tim23-1 mutant yeast; inhibition, % at 20 µM; 330,000 compounds, 1.3% hits; S. cerevisiae tim23-1 growth, BacTiter-Glo luminescence, 24 h; AID 463212;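 active = growth inhibition of the mutant yeast at or above 50%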;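 also: temperature-sensitive mutant grown at 25 °C; plate controls were DMSO-treated mutant yeast for no effect and medium wells lacking yeast for full effect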
# tim10-1 inh = inhibits growth of tim10-1 mutant yeast | S. cerevisiae tim10-1 ts strain growth, BacTiter-Glo, 24 h | inhibition, % at 20 µM | 330,000 compounds, 2.2% hits | AID 463190;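 active = inhibition of at least 40%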;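 also: mutant grown at 25 °C; 0% = DMSO wells with yeast and 100% = wells holding no yeast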
# tim10-1 confirm = tim10-1 yeast growth inhibition, confirmed; S. cerevisiae tim10-1 ts strain growth, BacTiter-Glo, 24 h; 7,400 compounds, 56% hits; AID 463213; inhibition, % at 20 µM; shares compounds with tim10-1 inh;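 active = inhibition of yeast growth at or above a set limit in either of two repeat tests at 20 µM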;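 also: tim10-1 mutant grown at permissive 25 °C to find synthetic lethal compounds; 0% = DMSO yeast wells and 100% = medium wells without yeast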
# TIM10 conf = confirmation of TIM10 yeast growth inhibitors; shares compounds with TIM10 inh; AID 463215; 4,600 compounds, 63% hits; S. cerevisiae tim10 strain growth, BacTiter-Glo luminescence, 24 h; inhibition, % at 10 µM;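 active = inhibition of yeast growth at or above a set limit in either of two replicates at 10 µM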;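 also: this counterscreen used the strain with wild-type TIM10; 0% = yeast with DMSO and 100% = medium wells lacking yeast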
# tim23-1 confirm = tim23-1 yeast growth inhibition, confirmed. AID 463218. shares compounds with tim23-1 inh. inhibition, % at 20 µM. 4,400 compounds, 83% hits. S. cerevisiae tim23-1 growth, BacTiter-Glo luminescence, 24 h;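 active = inhibition above about 39% in either of two replicate wells at 20 µM, limit read from the data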;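 also: temperature-sensitive tim23-1 mutant grown at 25 °C; 0% = DMSO wells with yeast and 100% = medium wells without yeast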
# Active calls of the source: *; · = no result shown. A selection: hits, their analogues and other compounds. The true share with any hit is near 3.9%.
SMILES,TIM10 inh,UPR CHOP act,UPR XBP1 act,tim23-1 inh,tim10-1 inh,tim10-1 confirm,TIM10 conf,tim23-1 confirm
C[C@H](CO)N1C[C@H](C)[C@@H](CN(C)S(=O)(=O)c2ccccc2)Oc2c(NC(=O)C3CCCCC3)cccc2C1=O,1,-2,-1,-4,4,·,·,·
N/C(=N\OC(=O)CCC1CCCC1)c1cccc([N+](=O)[O-])c1,39,0,-2,50*,48*,38*,·,34
Cc1c(Cl)cccc1NC(=O)c1cc(-c2ccccc2O)n[nH]1,-1,0,7,-11,8,·,·,·
Cc1nc2ccccn2c1C(=O)N/N=C/c1cc(C)n(-c2ccc(Br)cc2)c1C,31,1,2,60*,44*,22,·,41*
Oc1ccc(/C=N/Nc2ccc(C(F)(F)F)cn2)c(O)c1,65*,7,7,78*,65*,44*,72*,78*
Cc1ccc(-c2cc(-c3ccccc3[N+](=O)[O-])[nH]n2)c(O)c1,44*,4,5,60*,52*,42*,31*,66*
O=C(COC(=O)c1ccc[nH]c1=O)NC1CC1,0,1,2,1,0,·,·,·
CCOc1ccc2nc(NC(=O)C3(C)CC3(Br)Br)sc2c1 (stereo not drawn),25,8,1,74*,50*,40*,·,38*
O=[N+]([O-])c1ccc(Nc2c3ccccc3nc3ccccc23)cc1,49*,-1,0,73*,63*,54*,50*,68*
Cc1csc(NC(=O)c2ccc3c(=O)n4c(nc3c2)CCCCC4)n1,16,2,-1,28,-6,·,·,·
NC(=O)N=Nc1c2[nH]c3ccccc3nc-2c2ccccc12,52*,2,6,56*,44*,45*,62*,52*
O=C(NC(=O)c1ccccc1F)OCc1ccc(Cl)cc1Cl,18,1,2,50*,46*,27,·,45*
O=C(COC(=O)C1CC1)Nc1c(Cl)cccc1C(F)(F)F,-10,-2,-2,-6,-2,·,·,·
N/C(=N\OC(=O)c1ccc([N+](=O)[O-])cc1Cl)c1ccccn1,42*,-9,-10,59*,53*,45*,52*,65*
CCN(CC)CCCCCC(=O)Nc1ccccc1C(=O)Nc1ccccc1,0,4,-3,10,7,·,·,·
CCOC(=O)CSc1c(-c2ccc(Cl)cc2)[nH]c2ccccc12,37,4,-3,27,25,·,·,·
O=C(Nc1nccs1)c1nc(-c2ccccc2)n(-c2ccccc2)n1,8,2,-2,11,1,·,·,·
Cc1nnc(NC(=O)C23CC4CC(CC(C4)C2)C3)s1,15,2,4,37,12,·,·,·
N#C/C(=C\c1ccncc1)c1nc2ccccc2o1,42*,1,0,72*,56*,43*,34*,61*
O=C(Nc1ccccc1)C1=C[C@@H](c2ccc(Br)cc2)C[C@@H](OCCCCO)O1,33,6,0,55*,43*,45*,·,54*
Cc1nn(CC(=O)N2CCC(C(N)=O)CC2)c(=O)c2nn(-c3ccccc3)c(C)c12,-4,1,-5,-3,-4,·,·,·
O=C(Nc1cccc(Cl)c1)c1ccc(Cn2cc(Cl)cn2)cc1,73*,5,1,68*,60*,47*,17,76*
COc1ccc2nc3oc(C(=O)N4CCC(C(N)=O)CC4)cc3cc2c1,-5,-1,1,10,6,·,·,·
O=C(CCc1nnc2ccc(N3CCC4(CC3)OCCO4)nn12)Nc1ccc(F)cc1,-1,-2,-3,7,-7,·,·,·
N/C(=N\OC(=O)c1ccccc1Cl)c1cccnc1,13,1,0,15,10,·,·,·
SMILES,TIM10 inh,UPR CHOP act,UPR XBP1 act,tim23-1 inh,tim10-1 inh,tim10-1 confirm,TIM10 conf,tim23-1 confirm
COc1ccccc1C(=O)Nc1ccc2c(c1)nc1n2CCN(Cc2ccccc2)C1,14,0,-5,28,-24,·,·,·
O=C(NC(=S)N(CCc1ccccc1)CCc1ccccc1)c1ccco1,42*,4,3,51*,49*,44*,-10,51*
CN(Cc1ccccc1)C(=O)COC(=O)CN1C(=O)c2ccccc2C1=O,5,1,1,6,10,·,·,·
N#Cc1ccc(C(=O)N2CCN(C(=O)C3CCCO3)CC2)cc1 (stereo not drawn),-2,0,-2,-7,1,·,·,·
O=C1c2cccc3c([N+](=O)[O-])ccc(c23)C(=O)N1c1ccccn1,77*,-6,-8,80*,94*,89*,-8,77*
CCOc1cccc(-c2c(C(=O)N/N=C/c3ccc(Br)cc3)nnn2-c2nonc2N)c1,-2,3,-2,10,16,·,·,·
CCS(=O)(=O)c1ccc2oc(Nc3ccc(C(C)C)cc3)nc2c1,34,3,3,38,35,·,·,·
Cc1c(NC(=O)c2ccc([N+](=O)[O-])o2)cccc1-c1nc2ncccc2o1,47*,20,-1,53*,49*,48*,53*,64*
O=C(Nc1ccccc1C(=O)N/N=C/c1ccco1)c1ccc(Cl)cc1,22,6,2,40,39,·,·,·
CN(C(=O)COC(=O)c1cccc(F)c1)c1ccccc1,-5,1,1,31,27,·,·,·
Cc1ccc2c(c1)C(=O)C(=O)N2CC1COc2ccccc2O1 (stereo not drawn),18,1,13,65*,41*,30,·,78*
CCOC(=O)c1cnc2c(OC)cccc2c1N1CC(C)CC(C)C1 (stereo not drawn),28,2,4,71*,42*,35*,·,51*
N#C/C(=C\c1ccc([N+](=O)[O-])cc1)c1ccccn1,52*,3,3,65*,46*,60*,57*,58*
Cc1cccc(NC(=O)/C(C#N)=C\c2cccnc2)c1,66*,3,0,79*,67*,56*,59*,78*
CC(C)(C)c1cc(S(=O)(=O)CCc2ccccn2)cc(C(C)(C)C)c1F,53*,2,1,60*,48*,45*,52*,58*
N/C(=N\OC(=O)COc1ccccc1Cl)c1ccc(Cl)cc1,54*,1,-1,60*,70*,49*,43*,76*
Cc1noc(C)c1C(=O)OC(C)C(=O)N(C)c1ccccc1 (stereo not drawn),-7,-1,-2,14,4,·,·,·
N#CC(C#N)=Cc1cc2ccccc2nc1N1CCCCC1,41*,13,0,78*,53*,42*,13,71*
COC(=O)c1cc(=O)n(-c2ccccc2)c(=Nc2ccccc2)s1,18,5,1,73*,51*,43*,·,52*
